Here are results for one compound from PMC4110683 (Chemistry and physics of lipids, 2013).

Values after ≈ are worked out from the molar mass of the structure shown. Where two headings read alike, the source gives them in different places.

Data set [1] has as its system InhA, the enoyl-ACP reductase. To be noted: in words; ref Morbidoni et al., 2006; cited from earlier work.
Data set [2] has as its target T1, hTopIB (Homo sapiens, UniProt P11387).
T1 sequence (P11387 1-765): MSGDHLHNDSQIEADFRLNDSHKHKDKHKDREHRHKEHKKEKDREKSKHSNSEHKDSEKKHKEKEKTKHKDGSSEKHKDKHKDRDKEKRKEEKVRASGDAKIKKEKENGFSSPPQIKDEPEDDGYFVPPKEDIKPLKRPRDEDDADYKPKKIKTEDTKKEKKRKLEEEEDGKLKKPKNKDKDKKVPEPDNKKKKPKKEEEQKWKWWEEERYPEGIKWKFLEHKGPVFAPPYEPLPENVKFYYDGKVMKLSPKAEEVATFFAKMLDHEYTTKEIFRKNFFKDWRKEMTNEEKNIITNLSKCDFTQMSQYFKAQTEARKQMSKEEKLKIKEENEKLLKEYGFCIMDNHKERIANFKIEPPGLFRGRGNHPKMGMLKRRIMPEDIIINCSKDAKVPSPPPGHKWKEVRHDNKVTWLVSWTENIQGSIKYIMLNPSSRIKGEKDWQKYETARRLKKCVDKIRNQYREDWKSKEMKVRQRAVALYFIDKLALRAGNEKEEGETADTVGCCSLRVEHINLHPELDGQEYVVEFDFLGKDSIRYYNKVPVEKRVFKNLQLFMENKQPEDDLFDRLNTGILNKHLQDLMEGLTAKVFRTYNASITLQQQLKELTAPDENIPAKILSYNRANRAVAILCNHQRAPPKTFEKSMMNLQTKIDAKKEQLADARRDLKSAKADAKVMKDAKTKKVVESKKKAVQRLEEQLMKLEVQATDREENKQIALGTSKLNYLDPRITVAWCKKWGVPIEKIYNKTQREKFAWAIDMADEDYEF
To be noted: read-out: hTopIB EC50; relaxation activity; ref Carballeira et al., 2012; cited from earlier work.

Data set [3] concerns L. donovani promastigotes. As to conditions: read-out: IC50 L. donovani promastigotes; ref Carballeira et al., 2012; cited from earlier work.
The test system of data set [4] is human SH-SY5Y neuroblastoma cells. The data set can be described thus: LDH release in SH-SY5Y cells. Format: cell-based. To be noted: 40 μM, 48h, in words.
Data set [5] has as its system M. smegmatis mc^2 155. To be noted: ref Morbidoni et al., 2006; cited from earlier work.
Data set [6] has as its system LdTopIB. As to conditions: read-out: LdTopIB EC50; relaxation activity; ref Carballeira et al., 2012; cited from earlier work.
In data set [7] the test system is P. falciparum K1. The data set can be described thus: Toxicity to P. falciparum K1 strain. The class given is cell-based, Plasmodium falciparum.
Data set [8] has as its system human colon adenocarcinoma grade II cell line (HT29). The data set can be described thus: Cytotoxicity to HT29 cells. As to conditions: HT-29, read-out: IC50 HT29. The class given is cell-based.
Data set [9] deals with T2, PfFabI (Plasmodium falciparum, UniProt Q9BH77).
T2 sequence (Q9BH77 22-432): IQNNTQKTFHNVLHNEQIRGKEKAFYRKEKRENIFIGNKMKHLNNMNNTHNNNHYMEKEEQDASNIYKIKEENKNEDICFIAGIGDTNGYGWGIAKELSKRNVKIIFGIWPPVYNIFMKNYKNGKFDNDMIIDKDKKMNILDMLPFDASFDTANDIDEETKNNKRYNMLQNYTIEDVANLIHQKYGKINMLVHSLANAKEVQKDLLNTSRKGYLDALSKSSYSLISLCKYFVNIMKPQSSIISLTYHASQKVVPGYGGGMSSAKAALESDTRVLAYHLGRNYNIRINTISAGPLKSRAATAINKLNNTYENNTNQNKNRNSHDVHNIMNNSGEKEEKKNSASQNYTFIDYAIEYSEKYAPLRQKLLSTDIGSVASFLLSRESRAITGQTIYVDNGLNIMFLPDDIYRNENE
The data set can be described thus: Inhibition of PfFabI. The class given is biochemical.

The target of data set [10] is PfFabG (Plasmodium falciparum, UniProt Q8I2S7). The data set can be described thus: biochemical.
The test system of data set [11] is housefly. To be noted: in words, ref de Renobales et al., 1986; cited from earlier work.
The subject of data set [12] is caspase-3. The data set can be described thus: Caspase-3 activation in SH-SY5Y cells. Format: cell-based, human. To be noted: 40 μM, 48h, in words.
Data set [13] deals with Mycobacterium tuberculosis H37Rv. To be noted: ref Morbidoni et al., 2006; cited from earlier work.
The test system of data set [14] is mouse leukaemic monocyte macrophage cell line (RAW 264.7). The data set can be described thus: Cytotoxicity to RAW 264.7 cells. Format: cell-based. As to conditions: RAW264.7, read-out: IC50 RAW 264.7.
Data set [15] has as its system BALB/c murine macrophages. To be noted: read-out: Murine macrophages BALB/c IC50; ref Carballeira et al., 2012; cited from earlier work.
Data set [16] relates to human SH-SY5Y neuroblastoma cell line. The data set can be described thus: Cytotoxicity to SH-SY5Y neuroblastoma cells. The class given is cell-based. To be noted: 120 h, read-out: IC50 SH-SY5Y neuroblastoma cell line. Put shortly:
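Human SH-SY5Y neuroblastoma cells were first differentiated with 15 μM all-trans retinoic acid for 5 d. Test compound was then added to the culture medium, and activity was read by sulforhodamine B (SRB) assay.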

Data set [17] deals with T3, PfFabZ (Plasmodium falciparum, UniProt Q965D7).
T3 sequence (Q965D7 19-230): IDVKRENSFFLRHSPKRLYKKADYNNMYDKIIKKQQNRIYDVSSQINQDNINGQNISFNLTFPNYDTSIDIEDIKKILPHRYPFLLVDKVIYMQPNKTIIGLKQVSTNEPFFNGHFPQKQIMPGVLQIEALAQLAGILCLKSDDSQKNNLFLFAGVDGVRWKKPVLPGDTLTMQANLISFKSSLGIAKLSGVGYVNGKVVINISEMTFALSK
The data set can be described thus: Inhibition of PfFabZ. Format: biochemical.

As a reminder, the EC50 is the concentration at which the effect is half-maximal. With `CCCCCCCCCCCCCCCC#CC(=O)O` [2-ODA, 2-octadecynoic acid], the “Inhibition of InhA” value in [1] is recorded as “able to inhibit”. In addition, the EC50 in data set [2] is 34.8 ± 2.3 µM; in data set [6], 5.3 ± 0.7 µM. In addition, the IC50 was 11 µM in data set [3]; 20 µM in data set [7] (Plasmodium falciparum, K1, read-out: IC50 P. falciparum K1, Carballeira and Tasdemir, unpublished data); 21.7 µM in [7] (read-out: IC50 P. falciparum K1, Carballeira and Tasdemir, unpublished data); 101.1 ± 0.9 µM in data set [8]; 1.1 µM in [9]; 2.9 µM in data set [10]. Further, the IC50 in [14] is 45.5 ± 3.4 µM; in data set [15], more than 100 µM; in [16], 26 ± 2 µM; in data set [17], 1 µM. In [4], the LDH release result is “significant LDH release”. For the same compound, the “MIC against M. smegmatis mc^2 155” value in data set [5] is 4 µM (≈ 1.12 µg/mL). Moreover, the “In vivo incorporation of [1-14C]acetate into fatty acids and hydrocarbons” value in data set [11] is recorded as “inhibited”. In addition, the Caspase-3 activation entry in [12] is “did not produce any significant caspase-3 activation”. In addition, the “MIC against Mycobacterium tuberculosis H37Rv” value in data set [13] was 20 to 25 µM.
